What was measured:
MM.1S cells = assay: Cell viability assay; type: cell-based; settings: Homo sapiens, MM1.S, 24 h, read-out: EC50 (cell viability)
In short: (§1)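 Cells kept in RPMI 1640 with 10% heat-inactivated FBS and penicillin/streptomycin at 37°C, 5% CO2. Plated 24 h before a 24 h exposure to test compound diluted from DMSO stock; vehicle controls got 1% DMSO. CellTiter-Glo added, equilibrated 5 min at 37°C, luminescence read at 470 nm (1 s). Survival as % of untreated control; EC50 from 3- or 4-parameter nonlinear regression.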

Granta BzR cells = assay: Cell viability assay; type: cell-based; settings: 24 h, read-out: EC50 (cell viability)
MM.1S BzR cells = assay: Cell viability assay; type: cell-based; settings: Homo sapiens, MM1.S, 24 h, read-out: EC50 (cell viability)
U266 cells = assay: Cell viability assay; type: cell-based; settings: Homo sapiens, U-266, 24 h, read-out: EC50 (cell viability)
In short: as §1

Granta cells = assay: Cell viability assay; type: cell-based; settings: 24 h, read-out: EC50 (cell viability)
In short: as §1

U266 BzR cells = assay: Cell viability assay; type: cell-based; settings: Homo sapiens, U-266, 24 h, read-out: EC50 (cell viability)
Mino BzR cells = assay: Cell viability assay; type: cell-based; settings: Homo sapiens, 24 h, read-out: EC50 (cell viability)
Mino cells = assay: Cell viability assay; type: cell-based; settings: Homo sapiens, 24 h, read-out: EC50 (cell viability)
In short: as §1

[1] = target: C-L (β1) proteasomal sub-catalytic activity (Homo sapiens, UniProt P28072); assay: Cell-based proteasome activity assay; settings: Ki50 C-L (β1), 24 h treatment
[2] = target: T-L (β2) proteasomal sub-catalytic activity (Homo sapiens, UniProt Q99436); assay: Cell-based proteasome activity assay; settings: Ki50 T-L (β2), 24 h treatment

SMILES: CC(C)C[C@H](NC(=O)[C@H](Cc1ccccc1)NC(=O)c1cnccn1)B(O)O [BTZ, bortezomib]
- EC50 (MM.1S cells): 2.31 ± 0.03 nM
- EC50 (Granta BzR cells): 51.5 ± 9.3 nM
- EC50 (MM.1S BzR cells): 28.4 ± 0.6 nM
- EC50 (U266 cells): 2.7 ± 0.2 nM
- EC50 (Granta cells): 14.9 ± 1.6 nM
- EC50 (U266 BzR cells): 14.1 ± 2 nM
- EC50 (Mino BzR cells): 23.4 ± 1.1 nM
- EC50 (Mino cells): 10 ± 0.4 nM

SMILES: CC(C)C[C@H](NC(=O)[C@H](CCc1ccccc1)NC(=O)CN1CCOCC1)C(=O)N[C@@H](Cc1ccccc1)C(=O)N[C@@H](CC(C)C)C(=O)[C@@]1(C)CO1 [CAR, carfilzomib]
- EC50 (MM.1S cells): 5.5 ± 0.2 nM
- EC50 (Granta BzR cells): 24.2 ± 1.4 nM
- EC50 (MM.1S BzR cells): 27.7 ± 1.6 nM
- EC50 (U266 cells): 6.9 ± 0.5 nM
- EC50 (Granta cells): 11.7 ± 0.3 nM
- EC50 (U266 BzR cells): 10.9 ± 1.4 nM
- EC50 (Mino BzR cells): 20.7 ± 0.7 nM
- EC50 (Mino cells): 6.3 ± 0.3 nM

SMILES: CC(C)C[C@H](NC(=O)CNC(=O)c1cc(Cl)ccc1Cl)B(O)O [IXA, ixazomib]
- EC50 (MM.1S cells): 25.5 ± 0.9 nM
- Ki ([1]; ARD cells): 19.6 ± 8.32 nM
- Ki ([1]; MM.1R cells): 7.41 ± 1.59 nM
- Ki ([1]; U266 cells): 16.1 ± 4.01 nM
- EC50 (Granta BzR cells): 774 ± 150 nM
- Ki ([2]; ARD cells): 92.8 ± 19.1 nM
- Ki ([2]; MM.1R cells): 29.3 ± 7.83 nM
- Ki ([2]; U266 cells): 74.9 ± 16.8 nM
- EC50 (MM.1S BzR cells): 449 ± 23 nM
- EC50 (U266 cells): 34.7 ± 2.1 nM
- EC50 (Granta cells): 147 ± 12 nM
- EC50 (U266 BzR cells): 169 ± 15 nM
- EC50 (Mino BzR cells): 336 ± 30 nM
- EC50 (Mino cells): 97.6 ± 4.6 nM
